In ChEMBL document CHEMBL4382268, “Glycyrrhetinic acid derivatives containing aminophosphonate ester species as multidrug resistance reversers that block the NF-κB pathway and cell proliferation” (Bioorg Med Chem Lett, 2018):
The source made the active and inactive calls. The rule behind the calls is not given here.

What was measured:
[1] = tested on: A549; test: Induction of apoptosis in human A549 cells assessed as late apoptotic cells at 5 uM after 24 hrs by annexin V-FITC/propidium iodide staining-based flow cytometry analysis (reference value: 2.20%); assay type: functional
Summary of the method: (§1)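 A549 cells treated at 5, 10 and 20 µM for 24 h, then harvested and stained with Annexin V-FITC and PI. Flow cytometry quadrants: Q1 necrotic, Q2 late apoptotic/necrotic, Q3 early apoptotic, Q4 living. Performed three times.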

[2] = tested on: A549; test: Cell cycle arrest in human A549 cells assessed as accumulation at G2 phase at 5 uM after 24 hrs by propidium iodide staining based flow cytometry (reference value: 14.1%); assay type: functional
[3] = Growth inhibition of cisplatin-resistant human SKOV3/DDP cells after 48 hrs by MTT assay; assay type: functional; conditions: SK-OV-3, 48 h
Summary of the method: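 MTT growth inhibition in the paired ovarian lines, cisplatin-sensitive SK-OV-3 and cisplatin-resistant SK-OV-3/CDDP. IC50 given as mean ± S.D. of three separate experiments, each in triplicate.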

[4] = tested on: A549; test: Cell cycle arrest in human A549 cells assessed as accumulation at G2 phase at 10 uM after 24 hrs by propidium iodide staining based flow cytometry (reference value: 14.1%); assay type: functional
[5] = tested on: A549; test: Induction of apoptosis in human A549 cells assessed as necrotic apoptotic cells at 5 uM after 24 hrs by annexin V-FITC/propidium iodide staining-based flow cytometry analysis (reference value: 0.520%); assay type: functional; summary of the method: as §1
[6] = tested on: A549; test: Induction of apoptosis in human A549 cells assessed as early apoptotic cells at 20 uM after 24 hrs by annexin V-FITC/propidium iodide staining-based flow cytometry analysis (reference value: 1.28%); assay type: functional; summary of the method: as §1
[7] = tested on: MGC-803; test: Antiproliferative activity against human MGC803 cells after 48 hrs by MTT assay; assay type: functional, cell-based; conditions: MGC-803, 48 h
Summary of the method: (§2)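 MTT read-out of antiproliferative activity across cancer lines HepG-2, NCI-H460, MGC-803, A549 and MG-63 and normal liver line HL-7702. IC50 given as mean ± S.D. of three separate experiments, each run in triplicate.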

[8] = tested on: A549; test: Induction of apoptosis in human A549 cells assessed as necrotic apoptotic cells at 10 uM after 24 hrs by annexin V-FITC/propidium iodide staining-based flow cytometry analysis (reference value: 0.520%); assay type: functional; summary of the method: as §1
[9] = tested on: NCI-H460; test: Antiproliferative activity against human NCI-H460 cells after 48 hrs by MTT assay; assay type: functional, cell-based; conditions: NCI-H460, 48 h; summary of the method: as §2
[10] = tested on: A549; test: Cell cycle arrest in human A549 cells assessed as accumulation at G1 phase at 5 uM after 24 hrs by propidium iodide staining based flow cytometry (reference value: 47.0%); assay type: functional
[11] = tested on: A549; test: Induction of apoptosis in human A549 cells assessed as necrotic apoptotic cells at 20 uM after 24 hrs by annexin V-FITC/propidium iodide staining-based flow cytometry analysis (reference value: 0.520%); assay type: functional; summary of the method: as §1
[12] = tested on: A549; test: Induction of apoptosis in human A549 cells after 24 hrs by annexin V-FITC/propidium iodide staining-based flow cytometry analysis; assay type: functional, cell-based; summary of the method: as §1
[13] = tested on: A549; test: Cell cycle arrest in human A549 cells assessed as accumulation at S phase at 5 uM after 24 hrs by propidium iodide staining based flow cytometry (reference value: 38.76%); assay type: functional
[14] = tested on: A549; test: Induction of ROS generation in human A549 cells at 5 to 20 uM after 24 hrs by DCFH-DA staining-based fluorescence microscopic analysis; assay type: functional, cell-based
Summary of the method: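 Intracellular ROS in A549 cells after 24 h incubation, using DCF-DA probe. Green cytoplasmic fluorescence viewed by fluorescence microscopy against untreated control. Three experiments.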

[15] = tested on: HepG2; test: Antiproliferative activity against human HepG2 cells after 48 hrs by MTT assay; assay type: functional, cell-based; conditions: HepG2, 48 h; summary of the method: as §2
[16] = tested on: A549; test: Cell cycle arrest in human A549 cells assessed as accumulation at S phase at 10 uM after 24 hrs by propidium iodide staining based flow cytometry (reference value: 38.76%); assay type: functional
[17] = species: Homo sapiens; test: Inhibition of TNF-alpha induced activation of NF-kappaB (unknown origin) assessed as reduction in DNA binding ability at 5 to 20 uM by cell based ELISA relative to TNF-alpha alone
Summary of the method: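 ELISA-type DNA-binding assay of NF-κB in TNF-α-stimulated A549 cells treated at 5, 10 and 20 µM. Compared against untreated and TNF-α-only controls. Mean ± SD, p < 0.05, three runs.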

[18] = Selectivity ratio of IC50 for cisplatin-resistant human SKOV3/DDP cells to IC50 for cisplatin sensitive human SKOV3 cells; assay type: functional
Summary of the method: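 IC50 determined in resistant SK-OV-3/CDDP cells divided by IC50 in parental SK-OV-3 cells. Each IC50 by MTT, three separate experiments each in triplicate.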

[19] = tested on: A549; test: Cell cycle arrest in human A549 cells assessed as accumulation at G2 phase at 20 uM after 24 hrs by propidium iodide staining based flow cytometry (reference value: 14.1%); assay type: functional
[20] = tested on: MG-63; test: Antiproliferative activity against human MG63 cells after 48 hrs by MTT assay; assay type: functional, cell-based; conditions: MG-63, 48 h; summary of the method: as §2
[21] = tested on: A549; test: Induction of apoptosis in human A549 cells assessed as viable cells at 20 uM after 24 hrs by annexin V-FITC/propidium iodide staining-based flow cytometry analysis (reference value: 96.0%); assay type: functional; conditions: A549, 24 h, read-out: Activity; summary of the method: as §1
[22] = tested on: A549; test: Induction of apoptosis in human A549 cells assessed as viable cells at 5 uM after 24 hrs by annexin V-FITC/propidium iodide staining-based flow cytometry analysis (reference value: 96.0%); assay type: functional; conditions: A549, 24 h, read-out: Activity; summary of the method: as §1
[23] = tested on: A549; test: Cell cycle arrest in human A549 cells assessed as accumulation at G1 phase at 10 uM after 24 hrs by propidium iodide staining based flow cytometry (reference value: 47.0%); assay type: functional
[24] = tested on: A549; test: Antiproliferative activity against human A549 cells after 48 hrs by MTT assay; assay type: functional, cell-based; conditions: A549, 48 h; summary of the method: as §2
[25] = tested on: L02; test: Antiproliferative activity against human HL-7702 cells after 48 hrs by MTT assay; assay type: functional, cell-based; conditions: L02, 48 h; summary of the method: as §2
[26] = tested on: A549; test: Induction of mitochondrial membrane potential loss in human A549 cells at 5 to 20 uM after 24 hrs by JC-1 staining-based fluorescence microscopic analysis; assay type: functional, cell-based
Summary of the method: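 A549 cells treated at 5, 10 and 20 µM for 24 h, then loaded with JC-1 probe for 30 min. Red J-aggregate and green J-monomer fluorescence viewed by fluorescence microscopy. Three experiments.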

[27] = tested on: A549; test: Induction of apoptosis in human A549 cells assessed as early apoptotic cells at 5 uM after 24 hrs by annexin V-FITC/propidium iodide staining-based flow cytometry analysis (reference value: 1.28%); assay type: functional; summary of the method: as §1
[28] = tested on: A549; test: Induction of apoptosis in human A549 cells assessed as hyper condensed nuclei at 5 to 20 uM after 24 hrs by Hoechst […] staining based fluorescence microscopic method; assay type: functional, cell-based
Summary of the method: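 After 24 h exposure at 5, 10 and 20 µM, A549 cells harvested and stained with Hoechst 33258. Nuclear morphology, including brightly stained hypercondensed nuclei, inspected against untreated control. Three experiments.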

[29] = tested on: A549; test: Cell cycle arrest in human A549 cells assessed as accumulation at S phase at 20 uM after 24 hrs by propidium iodide staining based flow cytometry (reference value: 38.76%); assay type: functional

CCOP(=O)(OCC)C(Nc1ccc(CC(=O)NCCCCNC(=O)[C@@]2(C)CC[C@]3(C)CC[C@]4(C)C(=CC(=O)[C@@H]5[C@@]6(C)CC[C@H](OC(C)=O)C(C)(C)[C@@H]6CC[C@]54C)[C@@H]3C2)cc1)c1ccc(F)cc1 (some centres undefined)
Activity [1]: 11.6% | Activity [2]: 0% | IC50 [3]: 8.94 µM | Activity [4]: 9.9% | Activity [5]: 0.09% | Activity [6]: 19.5% | IC50 [7]: 8.73 µM | Activity [8]: 0.386% | IC50 [9]: 8.28 µM | Activity [10]: 59.91% | Activity [11]: 0.509% | Activity [12]: Dose-dependent effect | Activity [13]: 40.09% | Activity [14]: Active | IC50 [15]: 9.11 µM | Activity [16]: 43.6% | fold change (FC) [17]: 2.3 | Ratio IC50 [18]: 0.92 | Activity [19]: 2.66% | IC50 [20]: 9.01 µM | viability at 20 µM [21]: 40.3% | viability at 5 µM [22]: 86.4% | Activity [23]: 46.5% | IC50 [24]: 6.25 µM | IC50 [25]: > 50 µM | Activity [26]: Active | Activity [27]: 1.96% | Activity [28]: Active | Activity [29]: 54.32%
